What all share (type): cell-based
The target of experiment [1] is T1, Probable G-protein coupled receptor 34 (Homo sapiens, UniProt Q9UPC5). Briefly: Agonist activity at human GPR34 expressed in HEK293 cells co-transfected with AP-TGFalpha/chimeric Galphaq/i1 assessed as induction of AP-TGFalpha release after 1 hr. The essentials: (§1)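 HEK293A cells transiently co-transfected with AP-TGFα, chimeric Gαq/i1 and GPR34 (human for line 1, mouse for line 3) or empty vector (mock). After 24 h, cells were suspended in HBSS with 5 mM HEPES pH 7.4 and preincubated 30 min with 10 μM (final) Ki16425. Compounds in HBSS with 0.01% fatty acid-free BSA were added for 1 h at 37 °C. AP activity in medium and on cells was read as OD405 with p-NPP after 1 h at room temperature.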
T1 sequence (Q9UPC5 whole entry): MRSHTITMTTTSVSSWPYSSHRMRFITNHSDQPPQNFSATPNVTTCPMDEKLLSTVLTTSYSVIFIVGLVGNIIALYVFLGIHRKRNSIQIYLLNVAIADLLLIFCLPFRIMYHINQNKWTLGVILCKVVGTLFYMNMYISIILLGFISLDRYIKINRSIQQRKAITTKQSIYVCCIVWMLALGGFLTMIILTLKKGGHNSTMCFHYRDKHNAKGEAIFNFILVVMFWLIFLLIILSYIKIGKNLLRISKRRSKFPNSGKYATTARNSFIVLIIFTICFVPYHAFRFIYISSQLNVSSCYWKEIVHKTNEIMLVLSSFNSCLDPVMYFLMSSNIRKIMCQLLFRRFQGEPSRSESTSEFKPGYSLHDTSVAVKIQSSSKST

Experiment [2] deals with Probable G-protein coupled receptor 34 (Mus musculus) (UniProt Q9R1K6). Kind of experiment: Agonist activity at mouse GPR34 expressed in HEK293 cells co-transfected with AP-TGFalpha/chimeric Galphaq/i1 assessed as induction of ectodomain shedding of membrane bound AP-TGFalpha after 1 hr relative to control. The essentials: (§2)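 Same AP-TGFα shedding set-up in HEK293A (human GPR34 for line 2, mouse for line 4). Release was the %AP-TGFα in medium minus vehicle, then minus the mock-transfected response. Emax (% AP-TGFα release) and LogEC50 came from four-parameter sigmoid fits of plateau or semiplateau curves, as mean ± SEM of n independent experiments.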
Probable G-protein coupled receptor 34 (Mus musculus), sequence (Q9R1K6 whole entry, the tested form may be a part): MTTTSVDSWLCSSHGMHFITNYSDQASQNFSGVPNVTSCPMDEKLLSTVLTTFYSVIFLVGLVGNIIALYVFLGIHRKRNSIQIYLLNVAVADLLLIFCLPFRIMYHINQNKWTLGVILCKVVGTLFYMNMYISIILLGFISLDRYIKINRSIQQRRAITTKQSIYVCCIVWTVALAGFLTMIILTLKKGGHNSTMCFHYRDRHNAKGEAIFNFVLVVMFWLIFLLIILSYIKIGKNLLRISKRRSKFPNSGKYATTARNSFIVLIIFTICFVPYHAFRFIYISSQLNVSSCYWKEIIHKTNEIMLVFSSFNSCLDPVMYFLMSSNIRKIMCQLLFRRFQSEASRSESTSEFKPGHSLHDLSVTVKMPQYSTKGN

In experiment [3] the target is Probable G-protein coupled receptor 34 (Mus musculus, UniProt Q9R1K6). Briefly: Agonist activity at mouse GPR34 expressed in HEK293 cells co-transfected with AP-TGFalpha/chimeric Galphaq/i1 assessed as induction of ectodomain shedding of membrane bound AP-TGFalpha after 1 hr. Put shortly:
as §1

For experiment [4], the target named is T1, Probable G-protein coupled receptor 34. Briefly: Intrinsic activity at human GPR34 expressed in HEK293 cells co-transfected with AP-TGFalpha/chimeric Galphaq/i1 assessed as induction of AP-TGFalpha release after 1 hr relative to O-(Hydroxy(((2R,3R)-2-(((3-(2-((3-phenoxybenzyl)oxy)phenyl)- propanoyl)oxy)methyl)tetrahydro-2H-pyran-3-yl)oxy)phosphoryl)- L-serine.

The target is the same in experiment [5]. Briefly: Agonist activity at human GPR34 expressed in HEK293 cells co-transfected with AP-TGFalpha/chimeric Galphaq/i1 assessed as induction of AP-TGFalpha release after 1 hr relative to control. Put shortly: as §2
The target in experiment [6] is Probable G-protein coupled receptor 34 (Mus musculus) (UniProt Q9R1K6). Briefly: Intrinsic activity at mouse GPR34 expressed in HEK293 cells co-transfected with AP-TGFalpha/chimeric […] assessed as induction of ectodomain shedding of membrane bound AP-TGFalpha after 1 hr relative to O-(Hydroxy(((2R,3R)-2-(((3-(2-((3-phenoxybenzyl)oxy)phenyl)- propanoyl)oxy)methyl)tetrahydro-2H-pyran-3-yl)oxy)phosphoryl)- L-serine. Put shortly: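 Relative intrinsic activity (RIA) was Emax/EC50 relative to that of a positive control agonist, whose RIA is defined as 1. Emax and EC50 came from sigmoid fits of receptor-specific AP-TGFα release in the HEK293A shedding assay, with human GPR34 for line 5 and mouse GPR34 for line 6, after 1 h at 37 °C.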

SMILES strings stand for the structures.

For orientation: Emax means the size of the effect at its maximum, as opposed to the concentration needed.

Probable G-protein coupled receptor 34 (Mus musculus, UniProt Q9R1K6), sequence (Q9R1K6 whole entry, the tested form may be a part): as above

With `Cc1ccc(Oc2cccc(COc3ccccc3CCC(=O)OCCCOP(=O)(O)OC[C@H](N)C(=O)O)c2)cc1`, the EC50 in experiment [1] (read-out: EC50) was determined as 27 nM; in experiment [3], 39 nM. The Emax in experiment [2] turned out to be 18.2%; in experiment [5] it was 22.1%. The Intrinsic activity in experiment [4] worked out at 9.8; in experiment [6], 3.7.
Turning to `Cc1ccccc1Oc1cccc(COc2ccccc2CCC(=O)OCCCOP(=O)(O)OC[C@H](N)C(=O)O)c1`, the results for the EC50 in experiment [1] (read-out: EC50) and in experiment [3] were 180 nM and 650 nM, respectively. Moreover, the figures for the Emax in experiment [2] and in experiment [5] were 20.3% and 22%, respectively. Besides, the Intrinsic activity in experiment [4] came out at 1.2; in experiment [6], 0.28.
Take `CCCCCCCC/C=C\CCCCCCCC(=O)OC[C@@H](O)COP(=O)(O)OC[C@H](N)C(=O)O`: the maximal effect (Emax) in experiment [2] is 14%. Also, the Intrinsic activity in experiment [6] worked out at 0.26.
Turning to `Nc1ccc(Oc2cccc(COc3ccccc3CCC(=O)OCCCOP(=O)(O)OC[C@H](N)C(=O)O)c2)cc1`, in experiment [2], the Emax was determined as 21.3%. The EC50 in experiment [3] turned out to be 2700 nM. In addition, the Intrinsic activity in experiment [6] turned out to be 0.089.
For the compound `N[C@@H](COP(=O)(O)OCCCOC(=O)CCc1ccccc1OCc1cccc(OCc2ccccc2)c1)C(=O)O`, in experiment [3], the EC50 was above 3000 nM.
Regarding `Cc1ccccc1-c1ccc(Oc2cccc(COc3ccccc3CCC(=O)OCCCOP(=O)(O)OC[C@H](N)C(=O)O)c2)cc1`, the Emax in experiment [2] is 13.4%. Also, the EC50 in experiment [3] turned out to be 78 nM. Moreover, in experiment [6], the Intrinsic activity stood at 0.94.
On the same counts, the results for `COc1ccc(Oc2cccc(COc3ccccc3CCC(=O)OCCCOP(=O)(O)OC[C@H](N)C(=O)O)c2)cc1` are 16.6%, 260 nM and 0.28.
Consider `CCCCCCCCCCCOc1ccccc1CCC(=O)OCCCOP(=O)(O)OC[C@H](N)C(=O)O`, for which the Emax in experiment [2] stood at 14.6%. In experiment [3], the EC50 is 1600 nM. In addition, in experiment [6], the Intrinsic activity stood at 0.04.
On the same counts, the results for `CC(C)(C)c1ccc(-c2ccc(Oc3cccc(COc4ccccc4CCC(=O)OCCCOP(=O)(O)OC[C@H](N)C(=O)O)c3)cc2)cc1` are 16.5%, 7.9 nM and 21.
As to `N[C@@H](COP(=O)(O)OCCCOC(=O)CCc1ccccc1OCc1cccc(Oc2ccc(-c3ccccc3)cc2)c1)C(=O)O`, the EC50 came out at 78 nM in experiment [1] (read-out: EC50) and 45 nM in experiment [3]. The maximal response (Emax) in experiment [2] was found to be 17.8%; in experiment [5], 23%. The Intrinsic activity was 2.1 in experiment [4] and 2.2 in experiment [6].
Regarding `N[C@@H](COP(=O)(O)OCCCOC(=O)CCc1ccccc1OCc1cccc(Oc2ccc(Br)cc2)c1)C(=O)O`, the Emax in experiment [2] was 17.7%. For the same compound, the EC50 in experiment [3] was 82 nM. For the same compound, the Intrinsic activity in experiment [6] stood at 0.97.
For the compound `CCCCCCCC/C=C\CCCCCCCC(=O)OCCCOP(=O)(O)OC[C@H](N)C(=O)O`, in experiment [3], the EC50 is above 3000 nM.
With `N[C@@H](COP(=O)(O)OCCCOC(=O)CCc1ccccc1OCc1cccc(Cc2ccccc2)c1)C(=O)O`, the maximal response (Emax) in experiment [2] stood at 14.5%. For the same compound, the EC50 in experiment [3] was determined as 1300 nM. Also, the Intrinsic activity in experiment [6] turned out to be 0.077.
On the same counts, the results for `CCc1ccc(Oc2cccc(COc3ccccc3CCC(=O)OCCCOP(=O)(O)OC[C@H](N)C(=O)O)c2)cc1` are 19.3%, 180 nM and 0.42.
As to `CC(C)(C)c1ccc(Oc2cccc(COc3ccccc3CCC(=O)OCCCOP(=O)(O)OC[C@H](N)C(=O)O)c2)cc1`, the EC50 in experiment [1] (read-out: EC50) amounted to 300 nM; in experiment [3] it was 900 nM. Further, the Emax in experiment [2] turned out to be 16.9%; in experiment [5] it was 28.2%. In addition, the Intrinsic activity in experiment [4] amounted to 0.7; in experiment [6], 0.079.
Regarding `Cc1cccc(Oc2cccc(COc3ccccc3CCC(=O)OCCCOP(=O)(O)OC[C@H](N)C(=O)O)c2)c1`, the EC50 in experiment [1] (read-out: EC50) turned out to be 230 nM; in experiment [3], 550 nM. Further, the maximal effect (Emax) is 21.3% in experiment [2] and 24.2% in experiment [5]. The Intrinsic activity in experiment [4] amounted to 1.2; in experiment [6], 0.29.
Take `N[C@@H](COP(=O)(O)OCCCOC(=O)CCc1ccccc1OCCCCOc1ccccc1)C(=O)O`: the Emax in experiment [2] was found to be 6.1%. Moreover, the EC50 in experiment [3] was 1700 nM. Further, in experiment [6], the Intrinsic activity stood at 0.033.
In the case of `N[C@@H](COP(=O)(O)OCCCOC(=O)CCc1ccccc1OCc1cccc(Oc2ccc(-c3ccc(-c4ccccc4)cc3)cc2)c1)C(=O)O`, the EC50 in experiment [1] (read-out: EC50) is 41 nM; in experiment [3] it was 18 nM. Besides, the Emax in experiment [2] came to 11.6%; in experiment [5], 17%. The Intrinsic activity amounted to 3.2 in experiment [4] and 4.3 in experiment [6].
With `CC(C)(C)c1ccccc1Oc1cccc(COc2ccccc2CCC(=O)OCCCOP(=O)(O)OC[C@H](N)C(=O)O)c1`, the EC50 in experiment [3] is above 3000 nM.
The same measure, in the same setting: as for `CCCCCCOc1cccc(COc2ccccc2CCC(=O)OCCCOP(=O)(O)OC[C@H](N)C(=O)O)c1`, the figure is above 3000 nM.
For `CCCCCCOc1ccc(-c2ccc(Oc3cccc(COc4ccccc4CCC(=O)OCCCOP(=O)(O)OC[C@H](N)C(=O)O)c3)cc2)cc1`, in experiment [2], the maximal response (Emax) was found to be 17.4%. Further, the EC50 in experiment [3] worked out at 49 nM. Besides, the Intrinsic activity in experiment [6] is 3.4.
On the same counts, the results for `N[C@@H](COP(=O)(O)OCCCOC(=O)CCc1ccccc1OCc1cccc(Oc2ccccc2Cl)c1)C(=O)O` are 19.8%, 1200 nM and 0.069.
Consider `N#Cc1ccc(Oc2cccc(COc3ccccc3CCC(=O)OCCCOP(=O)(O)OC[C@H](N)C(=O)O)c2)cc1`, for which, in experiment [2], the maximal response (Emax) is 18.3%. For the same compound, the EC50 in experiment [3] is 2000 nM. In addition, the Intrinsic activity in experiment [6] was 0.041.
Regarding `N[C@@H](COP(=O)(O)OCCCOC(=O)CCc1ccccc1OCc1cccc(Oc2ccccc2)c1)C(=O)O`, the EC50 in experiment [1] (read-out: EC50) was 90 nM; in experiment [1] (read-out: pEC50 (converted)), 95.5 nM; in experiment [3] it was 220 nM. The values for the Emax in experiment [2] and in experiment [5] were 19.4% and 21.7%, respectively. In addition, the figures for the Intrinsic activity in experiment [4] and in experiment [6] were 1.7 and 0.48, respectively.
As for `N[C@@H](COP(=O)(O)OCCCOC(=O)CCc1ccccc1OCc1cccc(OC2CCCCC2)c1)C(=O)O`, the Emax in experiment [2] amounted to 18.8%. Also, the EC50 in experiment [3] turned out to be 800 nM. The Intrinsic activity in experiment [6] is 0.11.
On to `CC(C)(C)c1cccc(-c2ccc(Oc3cccc(COc4ccccc4CCC(=O)OCCCOP(=O)(O)OC[C@H](N)C(=O)O)c3)cc2)c1`, for which the figures for the EC50 in experiment [1] (read-out: EC50) and in experiment [3] were 15 nM and 14 nM, respectively. Also, the maximal effect (Emax) in experiment [2] was determined as 15.9%; in experiment [5], 18.8%. In addition, the Intrinsic activity came out at 8.6 in experiment [4] and 7.7 in experiment [6].
Consider `N[C@@H](COP(=O)(O)OCCCOC(=O)CCc1ccccc1OCCCCCCOc1ccccc1)C(=O)O`, for which the Emax in experiment [2] was determined as 20.7%. The EC50 in experiment [3] came to 1200 nM. For the same compound, in experiment [6], the Intrinsic activity came to 0.071.
As to `N[C@@H](COP(=O)(O)OCCCOC(=O)CCc1ccccc1OCc1cccc(Oc2cccc(Cl)c2)c1)C(=O)O`, the Emax in experiment [2] is 17.1%. Besides, the EC50 in experiment [3] came out at 170 nM. Further, in experiment [6], the Intrinsic activity came to 0.53.
With `N[C@@H](COP(=O)(O)OCCCOC(=O)CCc1ccccc1OCc1cccc(Oc2ccc(F)cc2)c1)C(=O)O`, the maximum response (Emax) in experiment [2] was found to be 18.7%. In experiment [3], the EC50 stood at 120 nM. In addition, in experiment [6], the Intrinsic activity is 0.66.
For the compound `N[C@@H](COP(=O)(O)OCCCOC(=O)CCc1ccccc1OCc1cccc(Oc2ccc(Cl)cc2)c1)C(=O)O`, the Emax in experiment [2] amounted to 17.8%. For the same compound, the EC50 in experiment [3] was found to be 120 nM. Also, the Intrinsic activity in experiment [6] stood at 0.76.
On to `N[C@@H](COP(=O)(O)OCCCOC(=O)CCc1ccccc1OCc1cccc(Oc2ccc(Cl)c(Cl)c2)c1)C(=O)O`, for which the maximal response (Emax) in experiment [2] is 18%. For the same compound, in experiment [3], the EC50 was determined as 110 nM. Also, in experiment [6], the Intrinsic activity was 0.71.
In the case of `CCCCCCOCC#CCOc1ccccc1CCC(=O)OCCCOP(=O)(O)OC[C@H](N)C(=O)O`, the EC50 in experiment [3] is above 3000 nM.
The same measure, in the same setting: as for `N[C@@H](COP(=O)(O)OCCCOC(=O)CCc1ccccc1OCc1cccc(-c2ccccc2)c1)C(=O)O`, the figure is above 3000 nM.
Turning to `CC(C)(C)c1cccc(Oc2cccc(COc3ccccc3CCC(=O)OCCCOP(=O)(O)OC[C@H](N)C(=O)O)c2)c1`, the Emax in experiment [2] turned out to be 19.9%. The EC50 in experiment [3] is 210 nM. Besides, in experiment [6], the Intrinsic activity was found to be 0.39.
The matching figures for `N[C@@H](COP(=O)(O)OCCCOC(=O)CCc1ccccc1OCc1cccc(Oc2ccc(I)cc2)c1)C(=O)O`: 19.1%, 100 nM and 0.82.

Source of the values: ChEMBL document CHEMBL4011662 (J Med Chem, 2017).
